Laboratory results as given in ChEMBL document CHEMBL1141664, “Design and evaluation of anacardic acid derivatives as anticavity agents” (2008).
Converted amounts (≈) assume the structure as drawn. The source made the active and inactive calls. The rule behind the calls is not given here.

Legend:
Escherichia coli = test: Antibacterial activity against Escherichia coli ATCC 9637 up to 200 ug/ml after 2 days by twofold broth dilution method; type: functional, organism-based
In short: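 Twofold serial broth dilution run in NYG broth (0.8% nutrient broth, 0.5% yeast extract, 0.1% glucose). MIC is the lowest concentration fully inhibiting visible growth.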

Streptococcus mutans [1] = test: Antibacterial activity against Streptococcus mutans ATCC 25175 after 2 days by twofold broth dilution method in presence of anethole; type: functional; settings: ATCC 25175, 48 h
Streptococcus mutans [2] = test: Antibacterial activity against Streptococcus mutans ATCC 25175 after 2 days by twofold broth dilution method; type: functional; settings: ATCC 25175, 48 h
In short: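 Freeze-dried S. mutans grown stationary 2 days at 37 °C in 3.7% BHI broth, then used as inoculum. Compounds serially 2-fold diluted in DMF and added to BHI broth, with solubility limiting the top concentration. MIC is the lowest concentration giving complete inhibition of visible growth after 2 days at 37 °C. At least triplicate on separate occasions.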

Cutibacterium acnes = test: Antibacterial activity against Propionibacterium acnes ATCC 11827; type: functional

| Structure (SMILES) | Activity (Escherichia coli) | MBC (Streptococcus mutans [1]) [µg/mL] | MBC (Streptococcus mutans [2]) [µg/mL] | MIC (Streptococcus mutans [2]) [µg/mL] | MIC (Cutibacterium acnes) [µg/mL] |
| --- | --- | --- | --- | --- | --- |
| CCCCCCCCCOC(=O)c1ccccc1O | inactive |  |  |  |  |
| C=CC/C=C\C/C=C\CCCCCCCc1cccc(O)c1C(=O)O [ANACARDIC ACID] | inactive | 0.78 | 6.25 (≈ 18.2 µM) | 1.56 (≈ 4.56 µM) |  |
| C/C=C/c1ccc(OC)cc1 | inactive |  |  |  |  |
| O=C(O)c1c(O)cccc1CCc1cc(O)c(O)cc1O | inactive |  |  | 200 (≈ 689 µM) |  |
| O=C(O)c1c(O)cccc1CCc1ccccc1 | inactive |  |  | 50 (≈ 206 µM) |  |
| O=C(O)c1c(O)cccc1CC1CCCCC1 | inactive |  |  | 25 (≈ 107 µM) |  |
| C=CC/C=C\C/C=C\CCCCCCCc1cccc(OC(C)=O)c1C(=O)O | inactive |  |  |  |  |
| O=C(O)c1c(O)cccc1CCc1cc(O)ccc1O | inactive |  |  | 200 (≈ 729 µM) |  |
| CCCCCCCCCCCCCCCc1cccc(O)c1C(=O)O [ANACARDIC ACID] | inactive |  |  | > 800 | 0.78 (≈ 2.24 µM) |
| C=CC/C=C\C/C=C\CCCCCCCc1cccc(O)c1C(=O)OC | inactive |  |  |  |  |
| O=C(O)c1c(O)cccc1CC1CCCC1 | inactive |  |  | 25 (≈ 113 µM) |  |
| CCCCCCCCCCCCc1cccc(O)c1C(=O)O | inactive |  | 6.25 (≈ 20.4 µM) | 1.56 (≈ 5.09 µM) |  |
| O=C(O)c1c(O)cccc1CCCCc1ccccc1 | inactive |  |  | 6.25 (≈ 23.1 µM) |  |
| O=C(O)c1c(O)cccc1CCc1ccc(O)c(O)c1 | inactive |  |  | 200 (≈ 729 µM) |  |
| O=C(O)c1c(O)cccc1CCC1CCCCC1 | inactive |  |  | 3.13 (≈ 12.6 µM) |  |
| O=C(O)c1c(O)cccc1CC1CCCCCCC1 | inactive |  |  | 6.25 (≈ 23.8 µM) |  |
| O=C(O)c1c(O)cccc1CCc1ccc(O)cc1 | inactive |  |  | 100 (≈ 387 µM) |  |
| O=C(O)c1c(O)cccc1CC1CCCCCCCCCCC1 | inactive |  |  | 1.56 (≈ 4.9 µM) |  |
| CCCCCC(CC)Cc1cccc(O)c1C(=O)O (stereo unspecified) | inactive |  |  | 3.13 (≈ 11.8 µM) |  |
| CC(C)CCCC(C)CCCc1cccc(O)c1C(=O)O (stereo unspecified) | inactive |  |  | 0.78 (≈ 2.67 µM) |  |
| CCC/C=C\C/C=C\CCCCCCCc1cccc(O)c1C(=O)O | inactive |  | 3.13 (≈ 9.09 µM) | 3.13 (≈ 9.09 µM) |  |
| CCCCCC/C=C\CCCCCCCc1cccc(O)c1C(=O)O [GINGKOLIC ACID] | inactive |  | 6.25 (≈ 18 µM) | 6.25 (≈ 18 µM) |  |
| O=C(O)c1c(O)cccc1CCc1ccc(O)cc1O | inactive |  |  | > 200 |  |
| CCCCCCOC(=O)c1ccccc1O | inactive |  |  |  |  |
| CCCCC(C)Cc1cccc(O)c1C(=O)O (stereo unspecified) | inactive |  |  | 12.5 (≈ 52.9 µM) |  |
